Source: PubChem (several laboratories)
ABHD5-PLIN5 inh: ABHD5-PLIN5 interaction inhibitors, primary screen, cell lysate, split luciferase complementation, luminescence; 360,000 tested, 0.78% active; Split G. princeps luciferase complementation, 4 h; inhibition, % at 4 µM;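 active = inhibition above the mean inhibition across every tested compound plus 3 SD, cut at about 22% in these data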;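 note: 0% = DMSO only wells and the 100% control is not disclosed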
Target sequence (Q00G26 whole entry, looked up): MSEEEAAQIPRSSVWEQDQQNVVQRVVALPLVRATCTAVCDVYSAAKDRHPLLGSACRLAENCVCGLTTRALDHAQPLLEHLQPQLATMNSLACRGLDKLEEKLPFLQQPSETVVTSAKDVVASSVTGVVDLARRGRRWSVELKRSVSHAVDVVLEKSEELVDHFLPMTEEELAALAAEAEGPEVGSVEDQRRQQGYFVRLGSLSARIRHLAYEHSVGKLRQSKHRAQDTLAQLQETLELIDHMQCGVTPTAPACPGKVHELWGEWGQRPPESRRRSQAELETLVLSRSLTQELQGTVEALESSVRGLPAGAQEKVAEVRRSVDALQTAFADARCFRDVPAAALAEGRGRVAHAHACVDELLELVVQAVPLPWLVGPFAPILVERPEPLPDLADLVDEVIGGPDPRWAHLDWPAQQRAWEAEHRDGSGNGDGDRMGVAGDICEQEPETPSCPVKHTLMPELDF
Target sequence (Q8WTS1 whole entry, looked up): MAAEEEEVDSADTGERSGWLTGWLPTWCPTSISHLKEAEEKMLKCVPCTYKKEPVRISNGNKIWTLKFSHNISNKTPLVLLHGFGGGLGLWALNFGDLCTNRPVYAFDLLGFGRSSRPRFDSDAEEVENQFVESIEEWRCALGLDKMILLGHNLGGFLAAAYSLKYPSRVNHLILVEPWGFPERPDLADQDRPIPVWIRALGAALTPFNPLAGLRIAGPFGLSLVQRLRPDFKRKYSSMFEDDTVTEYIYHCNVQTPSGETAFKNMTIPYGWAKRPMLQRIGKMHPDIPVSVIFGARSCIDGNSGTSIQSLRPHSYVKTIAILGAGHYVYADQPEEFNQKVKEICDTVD
MBD2 DNA inh: inhibitors of MBD2 binding to methylated DNA, primary screen, biochemical, TR-FRET, DNA-binding domain, human; Methyl-CpG-binding domain protein 2 (Homo sapiens), Q9UBB5; inhibition, % at 4.4 µM; MBD2 binding to methylated oligonucleotide; 370,000 tested, 0.31% active; in the data active = inhibition above about 13%
UHRF1 binding: UHRF1 methylated DNA binding inhibitors, primary screen, counter-screen for MBD2 inhibitor project, biochemical, TR-FRET, human UHRF1, single concentration. inhibition, % at 4.4 µM. UHRF1 binding to methylated oligo. AID 687016, 2013. E3 ubiquitin-protein ligase UHRF1 (Homo sapiens), Q96T88. 370,000 tested, 0.75% active; in the data active = inhibition above about 21%;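 note: UHRF1 SRA domain binding a hemimethylated CpG hairpin DNA probe; 0% = median of test compound wells and 100% = reference inhibitor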
Rin1 Abl inh: inhibitors of Rin1-Abl protein binding, primary screen, biochemical, TR-FRET; Tyrosine-protein kinase ABL1 (Homo sapiens) + Ras and Rab interactor 1 (Homo sapiens), …; inhibition, % at 7.35 µM; 360,000 tested, 0.4% active; in the data active = inhibition above about 5%, passing the limit was not always enough
Arr AP2 block: inhibitors of beta-arrestin/AP2 binding, primary screen, biochemical, GPCR trafficking, flow cytometry; inhibition, % at 10 µM; 340,000 tested, 0.31% active; FITC-arrestin peptide / GST-AP2 beads; AP2 beta2 appendage carries R879A mutation; beta-arrestin 1 C-terminal peptide binding to AP2 beta2-adaptin appendage (human); AID 504490, 2011;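 active = inhibition above a set limit, near 3 SD of compounds lacking own fluorescence, cut at about 54% in these data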;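 note: plate controls were DMSO wells for no effect and 5 µM unlabelled arrestin peptide for full effect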
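System: GST-AP2 R879A glutathione beads; medium: PBS, Tween 20 0.05%, BSA 0.1%; reagent: fluorescein-tagged arrestin peptide at 50 nM final; schedule: pre-incubation 12 min, peptide binding 1 h, room temperature; detection: flow cytometry, FL1 (488/535 nm); read-out: inhibition as reduced fluorescein signal on beads, percent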
B2AR ag: beta2AR agonists driving receptor internalization, primary screen, cell-based, FAP fluorogen, flow cytometry | AID 504454, 2011 | Am2.2-beta2AR cells | response, % (no concentration beside the values) | 340,000 tested, 0.43% active | Beta-2 adrenergic receptor (Homo sapiens), P07550;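 active = response above a set limit, near 3 SD of response in nonfluorescent compounds, cut at about 42% in these data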
Starred values were filed as active, the others as inactive; · = no result shown. The list is not random: actives were taken first. Their share in the collection is about 2.5%.

SMILES | ABHD5-PLIN5 inh | MBD2 DNA inh | UHRF1 binding | Rin1 Abl inh | Arr AP2 block | B2AR ag
O=C(O)COc1ccc2c(c1)O/C(=C\c1cccs1)C2=O | 0.0 | -2.0 | -2.1 | -0.8 | 8.0 | -4.2
CC(C)C[C@@H](CNCC(=O)[C@H](C)NC(=O)c1[nH]cnc1C(=O)N[C@@H](C)CN)NC(=O)c1nc[nH]c1C(=O)N[C@@H](C)C(=O)O | 1.0 | 12.1 | 21.6* | 0.9 | 26.5 | -11.9
Cc1cccc(CN2CCN(C3CN(Cc4cn(Cc5cccc(Cl)c5)nn4)S(=O)(=O)C3)CC2)c1 (centres undefined) | 4.2 | 10.2 | 19.2 | · | · | ·
CCCCOc1ccc(S(=O)(=O)n2c(C)nc3ccccc32)cc1 | 0.0 | -0.4 | 43.2* | -2.6 | 32.1 | -1.1
Cc1ccc(CNC(=O)CN2C(C)CCCC2C)cc1 (centres undefined) | -1.3 | -1.7 | 49.0* | 4.0 | 23.0 | 4.7
CC1(C)C(/C=C/C=C/C=C/C=C2\N(CCCCS(=O)(=O)O)c3ccc4ccccc4c3C2(C)C)=[N+](CCCCS(=O)(=O)[O-])c2ccc3ccccc3c21 | 53.7* | · | · | 9.4 | 42.1 | 57.5*
CN(C)S(=O)(=O)c1cccc(C(=O)N/N=C\c2ccnc3ccccc23)c1 | · | -8.6 | 0.1 | · | · | ·
C=CCN(Cc1ccccc1)C(C#CC(=C)C)Cc1ccccc1 (centres undefined) | · | -1.6 | -3.0 | · | · | ·
Cc1cccc(NC2=C(C#N)C(=O)NC3(CCCC3)S2)c1 | -12.3 | 2.9 | 23.6* | -0.4 | 10.6 | 7.5
COc1ccccc1OCC(=O)N1CCN(c2ccccc2OC)CC1 | -1.4 | 0.9 | 2.0 | -2.2 | -0.8 | -8.7
C=CCn1c(C)cc(C(=O)CSc2nc3ccccc3c(=O)[nH]2)c1C | 1.9 | -4.2 | 4.1 | 0.0 | 4.8 | 6.6
Fc1cccc(Cl)c1CNC(c1ccccc1)c1ccccc1 | -13.4 | -3.7 | 58.0* | -0.6 | 7.7 | 23.2
CC(C)(C)c1ccc(C(=O)Nc2cc(Cl)ccc2-c2nn[nH]n2)cc1 | · | -3.2 | 0.6 | · | · | ·
O=C(N/N=C/c1cccnc1)c1cccc(Br)c1 | -4.3 | -0.7 | -0.8 | -2.2 | -5.4 | 0.5
Cn1c(CN2CCCC2)c(C#N)c2ccccc21 | 0.7 | -3.6 | 65.2* | -1.4 | · | -9.0
CCC(=O)NC(c1ccco1)c1cc(Cl)c2cccnc2c1O (centres undefined) | 0.4 | -0.2 | -7.2 | 6.7 | 6.0 | 2.9
C=CCN1C(=O)[C@@H](CC(=O)NCCCCc2ccccc2)[C@]2(C(=O)OC)CCCCC=C12 | · | -2.0 | 0.5 | · | · | ·
O=C1C(=Cc2cn(-c3ccccc3)nc2-c2ccc(OCc3ccccc3F)cc2)SC(=S)N1CCS(=O)(=O)O | 1.9 | 2.7 | 58.0* | -1.0 | · | ·
c1ccc(CCNc2ccnc3cc4ccccc4cc23)cc1 | 18.2 | 2.4 | -7.7 | -7.0 | 26.8 | 80.7*
COc1ccc(CN2C(=O)CCCC2(C)c2nnnn2-c2ccc3c(c2)OCCO3)cc1 (centres undefined) | · | 3.9 | -0.6 | · | · | ·
COCCNC(=O)CN(C(=O)Cn1nnc2ccccc21)c1ccc(F)c(Cl)c1 | 2.4 | 9.8 | 81.5* | 2.1 | 35.1 | -3.1
C#CCNC(=O)C[C@H]1C[C@@]2(C(=O)OC)C(=C[C@H](C3CCCC3)O[C@@H]2C)N(CCC2=CCCCC2)C1=O | · | 1.5 | 3.8 | · | · | ·
COc1ccc(CN2C(=O)CSCCC2(C)c2nnnn2-c2c(C)cccc2C)cc1 (centres undefined) | · | 3.9 | 0.1 | · | · | ·
O=C(c1cnn2c(C(F)F)cc(-c3ccccc3)nc12)N1CCc2ccccc2C1 | 1.5 | 0.6 | -0.8 | -1.3 | 5.6 | -19.1
O=C(c1cn2ccccc2n1)N1CCCC(Nc2ccc(F)c(F)c2)C1 (centres undefined) | 8.3 | 0.8 | 22.9* | 3.6 | 32.6 | 6.0
SMILES | ABHD5-PLIN5 inh | MBD2 DNA inh | UHRF1 binding | Rin1 Abl inh | Arr AP2 block | B2AR ag
N#Cc1ccccc1Sc1ccccc1N | 0.0 | · | · | -2.1 | 31.6 | -6.4
C=CC[C@@H](CC(=O)N(CCO)Cc1ccccc1)C(=O)NC[C@H](OC(=O)[C@@H](CC=C)CC(=O)OC(C)(C)C)c1ccccc1 | 22.5* | -0.7 | 5.7 | 3.2 | 0.0 | -8.2
O=C(/C=C/c1ccc2c(c1)OCO2)NCCSCc1ccc(Cl)cc1Cl | -7.1 | -2.4 | 0.6 | -3.3 | -10.5 | 96.2*
COc1cccc2c1C(=O)c1c(O)c3c(c(O)c1C2=O)C[C@@](O)(C(=O)CO)C[C@@H]3O[C@H]1C[C@H](N)[C@H](O)[C@H](C)O1 | 6.3 | 109.7* | 93.9* | -24.0 | 12.1 | -22.4
Cn1cccc1C(=O)N1CCN(S(=O)(=O)c2ccc(F)cc2)CC1 | · | 2.3 | -2.5 | · | · | ·
CC(C)N(CC#CCC(O)(c1ccccc1)C1CCCC1)CCO (centres undefined) | 8.3 | 10.5 | 28.3* | 0.6 | 0.1 | -3.1
Cc1cc(C)n(CCCNC(=O)CCNS(=O)(=O)c2ccccc2C(F)(F)F)n1 | 0.0 | -1.0 | 23.8* | 5.5 | 1.6 | -0.2
O=C(Cn1nc(-c2ccccc2)c2ccccc21)Oc1ccccc1 | · | -3.1 | -0.3 | · | · | ·
C[C@H](CO)N1C[C@H](C)[C@@H](CN(C)Cc2ccccc2)Oc2c(NC(=O)Cc3ccccc3)cccc2C1=O | 9.1 | 5.0 | 18.8 | 1.7 | -7.6 | 2.6
COc1ccc(/C=C/c2cc(C(F)(F)F)[nH]c(=O)n2)cc1OC | 22.3* | -2.8 | -2.8 | 5.2 | -14.6 | 4.5
CCOC(=O)CC[C@@]1(C(=O)OCC)C[C@@H](CC(=O)N2CCOCC2)C(=O)N2CCCC=C21 | · | -1.3 | -0.2 | · | · | ·
OC[C@@H]1CN(Cc2ccc3c(c2)OCO3)C[C@H](n2cnc3c(NC4CC4)ncnc32)O1 | 1.8 | 5.0 | 0.6 | 1.3 | · | ·
CCOc1ccc(-n2c(C)cc(C(=O)NS(=O)(=O)c3ccc(C)cc3)c2C)cc1 | -1.6 | 2.3 | 52.3* | -0.7 | 5.5 | 0.8
CCOC(=O)Cc1nn(C)c(=O)c2ccccc12 | -1.7 | 4.1 | 26.1* | -0.2 | 2.0 | 1.3
O=C1/C(=C\c2ccco2)SC(=S)N1c1ccccc1 | -4.9 | 4.8 | 14.3 | 1.6 | -11.5 | -5.9
Cc1cc(C)c2c(c1)NC(C(=O)O)C1CC=CC21 (centres undefined) | -3.7 | 15.5* | 39.2* | 0.5 | 32.0 | -6.5
Cc1ccc(S(=O)(=O)N(CC(=O)NCCC2=CCCCC2)Cc2ccccc2)cc1 | -1.4 | 6.5 | 27.7* | -4.2 | 12.0 | -9.7
Clc1ccc(-n2c(SCc3cccc4ccccc34)nnc2-c2cccnc2)cc1 | · | -2.0 | 1.9 | · | · | ·
O=C(O)CCN(Cc1ccccc1)S(=O)(=O)c1ccccc1Cl | -5.3 | 6.6 | 21.6* | -5.5 | 8.2 | -3.1
CCCc1cc2c(OC(=O)CC)c(-c3ccc(C(=O)OCC)o3)c(=O)oc2cc1OC | -10.6 | 10.3 | 24.2* | -1.2 | -11.3 | 1.3
COC(=O)[C@H]1C[C@@]2(c3ccccc3)c3ccccc3N[C@H]2N1 | · | -3.5 | 3.8 | · | · | ·
C(=N/N1CCN(c2ccccc2)CC1)/c1ccco1 | · | -6.7 | -0.3 | · | · | ·
Cc1ccc(NC(=O)c2sc3nc[nH]c(=O)c3c2C)c(C)c1 | -0.6 | 6.9 | 22.6* | 7.1 | 1.2 | -0.3
Cc1c(Cl)cccc1NS(=O)(=O)c1ccc2c(c1)C1C=CCC1C(c1ccc(C(=O)O)cc1)N2 (centres undefined) | 8.1 | · | · | 9.2* | 13.9 | -2.5
